For one test, the system named is U-251. In words: Growth inhibition of human U251 cells after 48 hrs by SRB assay. The format is functional, cell-based. To be noted: U-251, 48 h. In outline: (§1)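 Cells plated at 10⁴ per well and allowed 24 h to attach. Compounds dissolved in DMSO were added at 0.1, 2.5, 5 and 10 µg/ml and incubated 48 h at 37 °C under 5% CO₂. Cells were then fixed, washed and stained with sulforhodamine B, and colour intensity was read on an ELISA reader.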

The nature of test [1]: Ratio of IC50 for mouse EAC cells in aerobic condition to IC50 for mouse EAC cells in hypoxic condition.
Test [2] is described as follows: Cytotoxicity against mouse EAC cells in hypoxic condition assessed as cell viability at 10 ug/ml after 2 hrs by trypan blue exclusion assay. Format: functional. To be noted: Ehrlich, read-out: Activity. In outline:
(§2)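 EAC cells aspirated from ascitic fluid of pre-inoculated female Swiss albino mice, suspended at 2.5×10⁶ cells/ml. Compounds freshly diluted in DMSO, 0.1 ml added per tube. Parallel aerobic and anaerobic tube sets; anaerobic tubes gassed with N₂ throughout. Incubation 2 h, then centrifugation. Trypan blue exclusion with haemocytometer counts; % viability = unstained cells/total cells × 100. DMSO-only negative control.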

The nature of test [3]: Cytotoxicity against mouse EAC cells in aerobic condition assessed as cell viability at 25 ug/ml after 2 hrs by trypan blue exclusion assay. To be noted: Ehrlich, read-out: Activity. The format is functional. In outline:
as §2

The next test has as its system Ehrlich. Briefly: Cytotoxicity against mouse EAC cells in hypoxic condition assessed as concentration required for 1% cell survival.
For another test, the system named is HepG2. Briefly: Growth inhibition of human HepG2 cells after 48 hrs by SRB assay. The format is functional, cell-based. To be noted: HepG2, 48 h. The method, boiled down: as §1
Background: Sulforhodamine B stains cellular protein and so reports cell mass.

The nature of test [4]: Cytotoxicity against mouse EAC cells in hypoxic condition assessed as cell viability at 25 ug/ml after 2 hrs by trypan blue exclusion assay. The format is functional. The following applies: Ehrlich, read-out: Activity. The method, boiled down:
as §2

Test [5] is described as follows: Cytotoxicity against mouse EAC cells in hypoxic condition by trypan blue exclusion assay. Format: functional, cell-based. To be noted: Ehrlich. In outline: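 EAC suspension (2.5×10⁶ cells/ml, from ascitic fluid of pre-inoculated female Swiss albino mice) exposed 2 h to DMSO-dissolved compounds over 1–100 µg/ml, in air or under continuous N₂. Viability by trypan blue exclusion, haemocytometer counts. IC50 taken as the concentration causing 50% mortality in net cell numbers.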

Test [6] in a line: Cytotoxicity against mouse EAC cells in aerobic condition assessed as cell viability at 1 ug/ml after 2 hrs by trypan blue exclusion assay. The following applies: Ehrlich, read-out: Activity. The format is functional. In outline: as §2
Test [7] can be described thus: Cytotoxicity against mouse EAC cells in aerobic condition assessed as cell viability at 50 ug/ml after 2 hrs by trypan blue exclusion assay. Format: functional. To be noted: Ehrlich, read-out: Activity. The method, boiled down:
as §2

Test [8] in a line: Cytotoxicity against mouse EAC cells in aerobic condition assessed as cell viability at 100 ug/ml after 2 hrs by trypan blue exclusion assay. Format: functional. The following applies: Ehrlich, read-out: Activity. In outline: as §2
A short description of test [9]: Cytotoxicity against mouse EAC cells in hypoxic condition assessed as cell viability at 50 ug/ml after 2 hrs by trypan blue exclusion assay. Format: functional. The following applies: Ehrlich, read-out: Activity. In outline: as §2
Test [10] is described as follows: Cytotoxicity against mouse EAC cells in hypoxic condition assessed as cell viability at 100 ug/ml after 2 hrs by trypan blue exclusion assay. Format: functional. To be noted: Ehrlich, read-out: Activity. In outline: as §2
The nature of test [11]: Cytotoxicity against mouse EAC cells in hypoxic condition assessed as cell viability at 5 ug/ml after 2 hrs by trypan blue exclusion assay. Format: functional. The following applies: Ehrlich, read-out: Activity. In outline: as §2
Test [12] is described as follows: Cytotoxicity against mouse EAC cells in hypoxic condition assessed as cell viability at 1 ug/ml after 2 hrs by trypan blue exclusion assay. The format is functional. The following applies: Ehrlich, read-out: Activity. In outline:
as §2

Test [13] can be described thus: Cytotoxicity against mouse EAC cells in aerobic condition assessed as cell viability at 10 ug/ml after 2 hrs by trypan blue exclusion assay. Format: functional. To be noted: Ehrlich, read-out: Activity. In outline:
as §2

Test [14] in a line: Cytotoxicity against mouse EAC cells in aerobic condition assessed as cell viability at 5 ug/ml after 2 hrs by trypan blue exclusion assay. To be noted: Ehrlich, read-out: Activity. Format: functional. The method, boiled down: as §2
A short description of test [15]: Cytotoxicity against mouse EAC cells in aerobic condition by trypan blue exclusion assay. Format: functional, cell-based. To be noted: Ehrlich. In outline: as §2

Consider 2 compounds from ChEMBL document CHEMBL1177836, “New quinoxaline 1, 4-di-N-oxides: anticancer and hypoxia-selective therapeutic agents” (Eur J Med Chem, 2010).

Structures are written as SMILES. Converted amounts (≈) assume the structure as drawn.

Consider `CNc1c(C#N)[n+]([O-])c2cc(Cl)ccc2[n+]1[O-]`, for which the IC50 (in general, the concentration at which inhibition is half-maximal) in the test with U-251 was over 10 µg/mL; in the test with HepG2, 4.75 µg/mL (≈ 19 µM); in test [5], over 100 µg/mL; in test [15] it was over 100 µg/mL. In [1], the HCR (IC50 air/IC50 hypoxia ratio) is over 1. For the same compound, the results for the viability at 10 µg/mL in test [2] and in test [13] were 92.7% and 96.7%, respectively. The viability at 25 µg/mL was found to be 94% in test [3] and 90.6% in test [4]. Besides, the Potency in the test with Ehrlich was over 100 µg/mL. Also, the viability at 1 µg/mL in [6] amounted to 100%; in [12], 99.5%. Further, the viability at 50 µg/mL in [7] came to 82.7%; in [9] it was 81.4%. Besides, the figures for the viability at 100 µg/mL in test [8] and in test [10] were 89% and 72%, respectively. For the same compound, the viability at 5 µg/mL in test [11] and in test [14] was 96% each time.
As for `CC(=O)N(C(C)=O)c1c(C#N)[n+]([O-])c2cc(Cl)ccc2[n+]1[O-]`, the IC50 in the test on U-251 was over 10 µg/mL; with HepG2, 5.69 µg/mL (≈ 17.7 µM); in test [5], 2.5 µg/mL (≈ 7.8 µM); in test [15], over 100 µg/mL. The HCR (IC50 air/IC50 hypoxia ratio) in test [1] was over 40. Further, the viability at 10 µg/mL in [2] turned out to be 12.6%; in test [13] it was 83.9%. Besides, the viability at 25 µg/mL in test [3] was 80.7%; in test [4], 3%. The Potency with Ehrlich is 22 µg/mL (≈ 68.6 µM). Further, the viability at 1 µg/mL in test [6] amounted to 99.6%; in test [12] it was 75.4%. For the same compound, the viability at 50 µg/mL worked out at 78.9% in [7] and 1.3% in test [9]. Besides, the viability at 100 µg/mL in test [8] was 77.7%; in test [10] it was 0%. For the same compound, the results for the viability at 5 µg/mL in test [11] and in [14] were 30.3% and 99%, respectively.
